From ChEMBL document CHEMBL1141250, “Isolation, structure, and coccidiostat activity of coccidiostatin A” (J Nat Prod, 2007)
Activity calls are given as the source filed them. No cut-off for these calls is given here.

Key:
HFF [1] = assay: Cytotoxicity against human HFF cells at =< 0.125 ug/ml by Ex-Bes assay; assay type: cell-based
Besnoitia jellisoni = assay: Antiprotozoal activity against Besnoitia jellisoni trophozoites in HFF cells assessed as intactness of cell monolayer after 4 days by Ex-Bes assay; assay type: functional; settings: 96 h, read-out: ED50 (the source's name)
Procedure, shortened: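 Whole-cell in vitro Ex-Bes (extended Besnoitia) assay: B. jellisoni trachyzoites treated with test compounds. ED50 is the concentration giving 50% reduction of trachyzoites relative to an untreated control, read visually. Value is the average of two experiments run in duplicate.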

HFF [2] = assay: Cytotoxicity against human HFF cells at 1 ug/ml by Ex-Bes assay; assay type: cell-based
Eimeria acervulina [3] = assay: Anticococcidal activity against Eimeria acervulina infected chick assessed as reduction of oocyst at 150 ppm after 48 hrs relative to control; assay type: functional; design: scale not given: the % may be the effect or the level left
Procedure, shortened: (§1)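 In vivo test in the minibird assay for coccidiosis (MAC) using Eimeria-infected chickens. Compounds were tested as purified material. Activity in this assay guided fractionation of the fungal extract.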

Eimeria acervulina [4] = assay: Anticococcidal activity against Eimeria acervulina infected chick assessed as reduction of oocyst at 75 ppm after 48 hrs relative to control; assay type: functional; design: scale not given: the % may be the effect or the level left; procedure, shortened: as §1
Eimeria mitis [5] = assay: Anticococcidal activity against Eimeria mitis infected chick at 75 to 150 ppm; assay type: functional, organism-based; procedure, shortened: as §1
Eimeria maxima [6] = assay: Anticococcidal activity against Eimeria maxima infected chick assessed as reduction of oocyst at 150 ppm after 48 hrs relative to control; assay type: functional, organism-based; procedure, shortened: as §1
Eimeria maxima [7] = assay: Anticococcidal activity against Eimeria maxima infected chick at 75 to 150 ppm; assay type: functional, organism-based; procedure, shortened: as §1
Eimeria tenella [8] = assay: Anticococcidal activity against Eimeria tenella infected chick assessed as reduction of oocyst at 150 ppm after 48 hrs relative to control; assay type: functional; design: scale not given: the % may be the effect or the level left; procedure, shortened: as §1
Eimeria praecox [9] = assay: Anticococcidal activity against Eimeria praecox infected chick at 75 to 150 ppm; assay type: functional; procedure, shortened: as §1
HFF [10] = assay: Cytotoxicity against human HFF cells at 500 ppm by Ex-Bes assay; assay type: cell-based
Eimeria acervulina [11] = assay: Anticococcidal activity against Eimeria acervulina infected chick at 75 to 150 ppm; assay type: functional, organism-based; procedure, shortened: as §1
Eimeria praecox [12] = assay: Anticococcidal activity against Eimeria praecox infected chick assessed as reduction of oocyst at 75 ppm after 48 hrs relative to control; assay type: functional; procedure, shortened: as §1
Eimeria tenella [13] = assay: Anticococcidal activity against Eimeria tenella infected chick at 75 to 150 ppm; assay type: functional, organism-based; procedure, shortened: as §1
Eimeria mitis [14] = assay: Anticococcidal activity against Eimeria mitis infected chick assessed as reduction of oocyst at 150 ppm after 48 hrs relative to control; assay type: functional; design: scale not given: the % may be the effect or the level left; procedure, shortened: as §1
Eimeria maxima [15] = assay: Anticococcidal activity against Eimeria maxima infected chick assessed as reduction of oocyst at 75 ppm after 48 hrs relative to control; assay type: functional, organism-based; procedure, shortened: as §1
Eimeria praecox [16] = assay: Anticococcidal activity against Eimeria praecox infected chick assessed as reduction of oocyst at 150 ppm after 48 hrs relative to control; assay type: functional; procedure, shortened: as §1
Eimeria praecox [17] = assay: Anticococcidal activity against Eimeria praecox infected chick at 416 ppm, po; assay type: functional; procedure, shortened: as §1
Eimeria maxima [18] = assay: Anticococcidal activity against Eimeria maxima infected chick at 416 ppm, po; assay type: functional, organism-based; procedure, shortened: as §1
Eimeria tenella [19] = assay: Anticococcidal activity against Eimeria tenella infected chick at 28 mg/kg, ip; assay type: functional, organism-based; design: dose 28 mg/kg; procedure, shortened: as §1
Eimeria praecox [20] = assay: Anticococcidal activity against Eimeria praecox infected chick at 28 mg/kg, ip; assay type: functional, organism-based; design: dose 28 mg/kg; procedure, shortened: as §1
Eimeria acervulina [21] = assay: Anticococcidal activity against Eimeria acervulina infected chick at 28 mg/kg, ip; assay type: functional, organism-based; design: dose 28 mg/kg; procedure, shortened: as §1
Eimeria acervulina [22] = assay: Anticococcidal activity against Eimeria acervulina infected chick at 416 ppm, po; assay type: functional, organism-based; procedure, shortened: as §1
Eimeria maxima [23] = assay: Anticococcidal activity against Eimeria maxima infected chick at 28 mg/kg, ip; assay type: functional, organism-based; design: dose 28 mg/kg; procedure, shortened: as §1
Eimeria mitis [24] = assay: Anticococcidal activity against Eimeria mitis infected chick at 28 mg/kg, ip; assay type: functional, organism-based; design: dose 28 mg/kg; procedure, shortened: as §1
Eimeria tenella [25] = assay: Anticococcidal activity against Eimeria tenella infected chick at 416 ppm, po; assay type: functional, organism-based; procedure, shortened: as §1
Eimeria mitis [26] = assay: Anticococcidal activity against Eimeria mitis infected chick at 416 ppm, po; assay type: functional, organism-based; procedure, shortened: as §1

## CCC(=O)CCCCC[C@@H]1NC(=O)[C@H]2CCCCN2C(=O)[C@H]([C@@H](C)CC)NC(=O)[C@H](Cc2cn(OC)c3ccccc23)NC1=O [APICIDIN]
HFF [1]
  Activity: Non-toxic
Besnoitia jellisoni
  EC50: < 280 nM
HFF [2]
  Activity: Toxic

## CC1=C[C@@]2(C)O[C@@H](C)[C@@](C)(O)[C@H]2[C@@H]1/C=C/C=C/C=C/C=C/C1(C)C2OC(=O)C1(C)C(=O)C2C (stereo partly drawn) [COCCIDIOSTATIN A]
Eimeria acervulina [3]
  Activity: 74%
Eimeria acervulina [4]
  Activity: 64%
Eimeria mitis [5]
  Activity: Active
Eimeria maxima [6]
  Activity: inactive
Eimeria maxima [7]
  Activity: Active
Eimeria tenella [8]
  Activity: 59%
Eimeria praecox [9]
  Activity: Active
HFF [10]
  Activity: Non-toxic
Eimeria acervulina [11]
  Activity: Active
Eimeria praecox [12]
  Activity: inactive
Eimeria tenella [13]
  Activity: Active
Eimeria mitis [14]
  Activity: 44%
Eimeria maxima [15]
  Activity: inactive
Eimeria praecox [16]
  Activity: inactive

## CC(=C/C(C)=C\[C@]1(C)O[C@@H](C)[C@]2(C)O[C@@H]21)/C=C(C)\C=C(C)/C=C(\C)[C@@H]1OC(=O)C(C)(C)C(=O)[C@H]1C [EMECORRGATIN A]
Besnoitia jellisoni
  EC50: 1390 nM
Eimeria praecox [17]
  Activity: inactive
Eimeria maxima [18]
  Activity: inactive
Eimeria tenella [19]
  Activity: inactive
Eimeria praecox [20]
  Activity: inactive
Eimeria acervulina [21]
  Activity: inactive
Eimeria acervulina [22]
  Activity: inactive
Eimeria maxima [23]
  Activity: inactive
Eimeria mitis [24]
  Activity: inactive
Eimeria tenella [25]
  Activity: inactive
Eimeria mitis [26]
  Activity: inactive
